In ChEMBL document CHEMBL4342526, “Exploration of the Structural Space in 4(3H)-Quinazolinone Antibacterials” (J Med Chem, 2020):
Converted amounts (≈) assume the structure as drawn. The source made the active and inactive calls. The calls are words filed in the database; no cut-off is given here.

Columns and labels:
[1] = system: Staphylococcus aureus; assay: Antibacterial activity against multi-drug resistant mecA-positive Staphylococcus aureus ATCC 27660 measured after 16 to 20 hrs by microdilution method; format: functional
Procedure, shortened: (§1)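 CLSI broth microdilution; two-fold serial compound dilutions in triplicate in cation-adjusted Mueller–Hinton broth with 2% NaCl, inoculum 5 × 10^5 CFU/mL; 37 °C for 16–20 h; MIC = lowest concentration with no visible growth.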

[2] = Protein binding in human plasma at 10 uM measured after 6 hrs UV-UPLC based rapid equilibrium dialysis method; format: ADME, cell-free
Procedure, shortened: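 Rapid equilibrium dialysis: human plasma was cleared by centrifugation and spiked from a 1 mM DMSO stock to a final 10 μM, against 0.1 M PBS pH 7.4. Dialysis ran 6 h at 37 °C with orbital shaking. Buffer (free) and plasma (total) aliquots were mixed with internal standard in acetonitrile and measured by UPLC-UV at 285 nm. B% = (Cp−Cf)/Cp×100.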

[3] = system: Staphylococcus aureus; assay: Antibacterial activity against multi-drug resistant mecA-positive Staphylococcus aureus NRS119 measured after 16 to 20 hrs by microdilution method; format: functional; procedure, shortened: as §1
[4] = system: Staphylococcus aureus; assay: Antibacterial activity against clindamycin/erythromycin/spectinomycin-resistant mec-positive Staphylococcus aureus NRS70 measured after 16 to 20 hrs by microdilution method; format: functional; procedure, shortened: as §1
[5] = system: Staphylococcus aureus; assay: Antibacterial activity against Staphylococcus aureus ATCC 29213 measured after 16 to 20 hrs by microdilution method; format: functional
Procedure, shortened: (§2)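 CLSI broth microdilution: two-fold serial dilutions in triplicate in cation-adjusted Mueller–Hinton broth with 2% NaCl, inoculum 5 × 10^5 CFU/mL, incubated at 37 °C for 16–20 h. MIC is the lowest concentration preventing visible growth.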

[6] = Selectivity index, ratio of IC50 for human HeLa cells to MIC for clindamycin/erythromycin/spectinomycin-resistant mec-positive Staphylococcus aureus NRS70; format: toxicity
Procedure, shortened: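 HeLa cytotoxicity by XTT assay in triplicate, IC50 by nonlinear regression; ratio IC50 over broth microdilution MIC against NRS70.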

[7] = system: Staphylococcus aureus; assay: Antibacterial activity against multi-drug resistant mec-positive Staphylococcus aureus USA300 measured after 16 to 20 hrs by microdilution method; format: functional; procedure, shortened: as §1
[8] = Solubility of the compound in water; format: physicochemical; details: buffer
[9] = system: Staphylococcus aureus; assay: Antibacterial activity against Staphylococcus aureus ATCC 29213 measured after 16 to 20 hrs in presence of bovine serum albumin by microdilution method; format: functional
Procedure, shortened: (§3)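 S. aureus ATCC29213 MIC was run by CLSI microdilution in cation-adjusted Mueller–Hinton broth plus 2% NaCl, with and without 0.5% bovine serum albumin. Compounds were two-fold serially diluted in triplicate, inoculum was 5 × 10^5 CFU/mL, and plates were incubated at 37 °C for 16–20 h. The endpoint was the lowest concentration with no visible growth.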

[10] = system: HeLa; assay: Cytotoxicity against human HeLa cells assessed as reduction in cell viability measured after 16 hrs by XTT assay; format: cell-based
Procedure, shortened: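 HeLa cells (ATCC CCL-2), run in triplicate. Viability was read by XTT, and IC50 was obtained by nonlinear regression.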

[11] = system: Staphylococcus epidermidis; assay: Antibacterial activity against Staphylococcus epidermidis ATCC 35547 measured after 16 to 20 hrs by microdilution method; format: functional; procedure, shortened: as §1
[12] = biological target: T1, MecA (Staphylococcus aureus) (UniProt Q7DHH4); assay: (§4) Binding affinity to PBP2a in clindamycin/erythromycin/spectinomycin-resistant mec-positive Staphylococcus aureus NRS70 assessed potentiation of piperacillin and tazobactam-induced bactericidal activity by measuring log reduction in bacterial count at 0.5 times MIC measured after 12 hrs by time-kill assay
T1 sequence (whole entry): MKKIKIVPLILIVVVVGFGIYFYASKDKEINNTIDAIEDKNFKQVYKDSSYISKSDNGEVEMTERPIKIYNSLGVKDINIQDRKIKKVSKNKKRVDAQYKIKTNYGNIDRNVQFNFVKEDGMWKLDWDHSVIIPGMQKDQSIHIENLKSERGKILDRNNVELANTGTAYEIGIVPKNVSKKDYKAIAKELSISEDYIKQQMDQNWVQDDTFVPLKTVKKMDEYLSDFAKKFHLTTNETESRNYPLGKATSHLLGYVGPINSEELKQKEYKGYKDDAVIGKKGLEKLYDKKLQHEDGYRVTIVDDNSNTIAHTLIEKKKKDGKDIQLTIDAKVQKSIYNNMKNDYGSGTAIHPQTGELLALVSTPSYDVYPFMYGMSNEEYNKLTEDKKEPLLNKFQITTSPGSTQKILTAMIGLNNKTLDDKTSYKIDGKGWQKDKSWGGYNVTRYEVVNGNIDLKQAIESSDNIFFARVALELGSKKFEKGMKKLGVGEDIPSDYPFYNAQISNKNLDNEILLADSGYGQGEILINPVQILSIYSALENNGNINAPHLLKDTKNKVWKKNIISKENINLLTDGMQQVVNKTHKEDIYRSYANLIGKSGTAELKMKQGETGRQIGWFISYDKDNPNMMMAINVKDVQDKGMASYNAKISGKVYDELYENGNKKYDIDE

[13] = system: Bacillus cereus; assay: Antibacterial activity against Bacillus cereus ATCC 13061 measured after 16 to 20 hrs by microdilution method; format: functional; procedure, shortened: as §2
[14] = Volume of distribution in ICR mouse at 10 mg/kg, iv by UV-UPLC analysis; format: ADME, organism-based; details: in vivo
Procedure, shortened: (§5)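 Female ICR mice, 6–8 weeks old, 20–25 g. Each received 50 μL by tail-vein injection (5 or 10 mg/kg) of a filter-sterilized 2 or 4 mg/mL solution in 20% DMSO/10% Tween-80/70% water. Terminal blood was collected and plasma harvested by centrifugation. Plasma was precipitated with acetonitrile containing internal standard, and the supernatant was analyzed by C18 UPLC with UV detection at 285 nm.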

[15] = system: Enterococcus faecalis; assay: Antibacterial activity against Enterococcus faecalis ATCC 29212 measured after 16 to 20 hrs by microdilution method; format: functional; procedure, shortened: as §2
[16] = system: Staphylococcus aureus; assay: Bacteriostatic activity against clindamycin/erythromycin/spectinomycin-resistant mec-positive Staphylococcus aureus NRS70 assessed as log reduction in bacterial count at 0.5 to 16 times MIC by time-kill assay; format: functional
[17] = system: Bacillus licheniformis; assay: Antibacterial activity against Bacillus licheniformis ATCC 12759 measured after 16 to 20 hrs by microdilution method; format: functional; procedure, shortened: as §2
[18] = Elimination half life in ICR mouse at 10 mg/kg, iv by UV-UPLC analysis; format: ADME, organism-based; details: ICR, in vivo, read-out: beta t1/2; procedure, shortened: as §5
[19] = system: Staphylococcus aureus; assay: Bactericidal activity against methicillin resistant Staphylococcus aureus NRS70 infected in ICR mouse model of neutropenic thigh infection assessed as log reduction in bacterial count in thigh at 20 mg/kg, sc administered at 8 hrs interval for 3 times starting from 1 hr post infection and measured 24 hrs post infection; format: functional
Procedure, shortened: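 Female ICR mice (6–8 weeks, 20–25 g) made neutropenic with cyclophosphamide 200 mg/kg ip at 4 and 1 days pre-infection; 0.1 mL NRS70 at 1 × 10^6 CFU/mL in brain heart infusion injected into right thigh; drug in 10% DMSO/90% water sc every 8 h ×3 from 1 h post-infection; thigh CFU counted at 24 h; n = 8/group; mean ± SEM, one-way ANOVA with Tukey test.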

[20] = Elimination half life in ICR mouse at 10 mg/kg, po administered via gavage by UV-UPLC analysis; format: ADME, organism-based; details: in vivo, read-out: beta t1/2 (converted)
[21] = system: Staphylococcus aureus; assay: Selectivity ratio of MIC for Staphylococcus aureus ATCC 29213 in presence of bovine serum albumin to MIC for Staphylococcus aureus ATCC 29213 in absence of bovine serum albumin; format: functional; procedure, shortened: as §3
[22] = biological target: T1, MecA (Staphylococcus aureus); assay: as §4, with “measuring” for “measuring log”, “24” for “12”
[23] = system: Streptococcus pneumoniae; assay: Antibacterial activity against Streptococcus pneumoniae ATCC 49619 measured after 16 to 20 hrs by microdilution method; format: functional; procedure, shortened: as §2
[24] = system: Clostridioides difficile; assay: Antibacterial activity against Clostridium difficile ATCC 43255 measured after 16 to 20 hrs by microdilution method; format: functional
[25] = AUC (0 to last) in ICR mouse at 5 mg/kg, iv by UV-UPLC analysis; format: ADME, organism-based; set-up: dose 5 mg/kg, route intravenous, time 0 - last; details: in vivo; procedure, shortened: as §5
[26] = Clearance in ICR mouse at 5 mg/kg, iv by UV-UPLC analysis; format: ADME, organism-based; details: in vivo; procedure, shortened: as §5
[27] = Clearance in ICR mouse at 5 mg/kg, iv by UV-UPLC analysis relative to hepatic blood flow; format: ADME, organism-based; details: in vivo; procedure, shortened: as §5

Structure (SMILES): N#Cc1ccc(/C=C/c2nc3ccccc3c(=O)n2-c2ccc[n+]([O-])c2)cc1
- MIC [1]: 2 µg/mL (≈ 5.46 µM)
- PPB [2]: 67.9%
- MIC [3]: 4 µg/mL (≈ 10.9 µM)
- MIC [4]: 1 µg/mL (≈ 2.73 µM)
- MIC [5]: 2 µg/mL (≈ 5.46 µM)
- selectivity ratio [6]: > 128
- MIC [7]: 1 µg/mL (≈ 2.73 µM)
- solubility [8]: Insoluble
- MIC [9]: 32 µg/mL
- IC50 [10]: > 128 µg/mL

Structure (SMILES): N#Cc1ccc(/C=C/c2nc3ccccc3c(=O)n2-c2cccc(C(N)=O)c2)cc1
- PPB [2]: 97.1%
- MIC [3]: 32 µg/mL (≈ 81.5 µM)
- MIC [5]: 2 µg/mL (≈ 5.1 µM)
- selectivity ratio [6]: > 64
- MIC [7]: 1 µg/mL (≈ 2.55 µM)
- solubility [8]: Insoluble
- MIC [9]: 16 µg/mL
- IC50 [10]: > 128 µg/mL

Structure (SMILES): N#Cc1ccc(/C=C/c2nc3ccccc3c(=O)n2-c2cccc(C(=O)O)c2)cc1
- MIC [11]: 1 µg/mL (≈ 2.54 µM)
- MIC [1]: 2 µg/mL (≈ 5.08 µM)
- log(activity) [12]: > 3
- MIC [13]: > 128 µg/mL
- Vd [14]: 0.3 L/kg
- MIC [3]: 1 µg/mL (≈ 2.54 µM)
- MIC [15]: > 128 µg/mL
- log(activity) [16]: <3
- MIC [17]: > 128 µg/mL
- half-life [18]: > 20 h
- log(activity) [19]: 0.67
- half-life [20]: > 20 h
- selectivity ratio [21]: <=4
- Activity [22]: inactive
- MIC [4]: 2 µg/mL (≈ 5.08 µM)
- MIC [23]: 16 µg/mL (≈ 40.7 µM)
- MIC [5]: 2 µg/mL (≈ 5.08 µM)
- MIC [24]: 128 µg/mL (≈ 325 µM)
- MIC [7]: 0.5 µg/mL (≈ 1.27 µM)
- MIC [9]: 8 µg/mL
- IC50 [10]: 173 µg/mL (≈ 440 µM)

Structure (SMILES): O=C(O)c1cccc(-n2c(/C=C/c3ccc(Cl)cc3)nc3ccccc3c2=O)c1
- MIC [1]: 0.25 µg/mL (≈ 0.621 µM)
- PPB [2]: > 99.9%
- MIC [3]: 0.125 µg/mL (≈ 0.31 µM)
- selectivity ratio [21]: <=4
- MIC [4]: 0.25 µg/mL (≈ 0.621 µM)
- MIC [5]: 0.25 µg/mL (≈ 0.621 µM)
- selectivity ratio [6]: 200
- MIC [7]: 0.125 µg/mL (≈ 0.31 µM)
- MIC [9]: 1 µg/mL
- IC50 [10]: 50 µg/mL (≈ 124 µM)

Structure (SMILES): O=C(O)c1cccc(-n2c(/C=C/c3ccc(Br)s3)nc3ccccc3c2=O)c1
- MIC [1]: 0.5 µg/mL (≈ 1.1 µM)
- PPB [2]: > 99.9%
- MIC [3]: 4 µg/mL (≈ 8.82 µM)
- MIC [4]: 0.5 µg/mL (≈ 1.1 µM)
- MIC [5]: 0.25 µg/mL (≈ 0.551 µM)
- selectivity ratio [6]: 380
- MIC [7]: 0.5 µg/mL (≈ 1.1 µM)
- MIC [9]: 2 µg/mL
- IC50 [10]: 190 µg/mL (≈ 419 µM)

Structure (SMILES): C#Cc1ccc(/C=C/c2nc3ccccc3c(=O)n2-c2cccc(S(N)(=O)=O)c2)cc1
- AUC(0-t) [25]: 2970 ng·h/mL
- clearance [26]: 28.2 mL/min/kg
- PPB [2]: 98.2%
- MIC [3]: 0.06 µg/mL (≈ 0.14 µM)
- selectivity ratio [6]: 1020
- CL [27]: > 10%
- MIC [9]: 0.5 µg/mL
- IC50 [10]: 61 µg/mL (≈ 143 µM)

Structure (SMILES): CS(=O)(=O)Nc1cccc(-n2c(NCc3ccc(C#N)cc3)nc3ccccc3c2=O)c1
- MIC [1]: 0.125 µg/mL (≈ 0.281 µM)
- PPB [2]: > 99.9%
- MIC [3]: 0.25 µg/mL (≈ 0.561 µM)
- MIC [4]: 0.25 µg/mL (≈ 0.561 µM)
- MIC [5]: 0.125 µg/mL (≈ 0.281 µM)
- selectivity ratio [6]: 248
- MIC [7]: 0.25 µg/mL (≈ 0.561 µM)
- MIC [9]: 1 µg/mL
- IC50 [10]: 62 µg/mL (≈ 139 µM)
